Screens (PubChem)
Only some compounds are listed: those with a hit (about 5.9% of all), similar ones and a draw of the others.
T cruzi growth-1 = T. cruzi intracellular proliferation inhibitors, primary screen, cell-based, beta-gal Tulahuen parasites, NIH3T3 host, luminescence; AID 624255, 2012; T. cruzi beta-gal in NIH3T3, GalScreen luminescence, 90 h; 5.9% of 77,000 active; inhibition, % at 8.34 µM;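 active means mean inhibition above about 93%, with at least 55% of replicates each passing it, limit read from the data, passing the limit was not always enough; inconclusive means only one of those two conditions holds; inactive means neither condition holds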
IDH1 R132H inh = inhibitors of IDH1 R132H reductase, primary screen, biochemical, plate reader, single point; inhibition, % at 10 µM; 0.18% of 70,000 active; Isocitrate dehydrogenase [NADP] cytoplasmic (Homo sapiens), O75874; diaphorase/resazurin fluorescence, 60 min; in the data active means inhibition above about 34%; inconclusive means no clear call, values can overlap the other calls; inactive means below about 11%;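 further: 0% = DMSO and 100% = no enzyme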
Target sequence (O75874 whole entry R132H): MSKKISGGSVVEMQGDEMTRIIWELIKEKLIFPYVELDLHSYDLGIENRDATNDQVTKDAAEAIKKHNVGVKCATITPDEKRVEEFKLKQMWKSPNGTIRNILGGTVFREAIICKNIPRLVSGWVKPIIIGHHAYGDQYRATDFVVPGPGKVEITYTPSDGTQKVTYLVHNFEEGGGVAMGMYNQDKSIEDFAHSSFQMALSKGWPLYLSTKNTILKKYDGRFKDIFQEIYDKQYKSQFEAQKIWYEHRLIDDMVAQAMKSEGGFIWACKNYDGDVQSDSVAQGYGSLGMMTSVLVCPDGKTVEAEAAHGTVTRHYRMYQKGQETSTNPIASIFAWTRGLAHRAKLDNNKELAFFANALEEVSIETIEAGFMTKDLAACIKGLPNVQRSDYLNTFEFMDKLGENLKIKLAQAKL
KDM4C inh = inhibitors of GASC-1 (KDM4C) histone demethylase, primary screen, biochemical, single concentration HTS; Lysine-specific demethylase 4C (Homo sapiens), Q9H3R0; GST-KDM4C 2-372, H3K9me3 peptide, LANCE TR-FRET; inhibition, % at 12.5 µM; 0.15% of 96,000 active; AID 720574, 2013;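 active means mean replicate inhibition above about 25%, with at least 55% of replicates also reaching it, limit read from the data, passing the limit was not always enough; inconclusive means only one of those two conditions met; inactive means neither condition met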
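Material: N-terminal GST-fused human GASC-1 (KDM4C) fragment, residues 2-372. Input: 10 nM enzyme. Incubation: enzyme reaction 30 min, then detection 60 min, both room temperature. Doses: one test concentration per compound. Read-out basis: inhibition from TR-FRET ratio decrease. Detection: LANCE TR-FRET, excitation 340 nm, emissions 618 and 671 nm.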
Pf Dd2 inh = P. falciparum Dd2 growth inhibitors, primary screen, SYBR Green fluorescence, single dose replicates; activity change, % at 10 µM; 72 h; hits give low values; 2.3% of 94,000 active; in the data active means activity change below about -80%; inconclusive means no clear call, values can overlap the other calls
T cruzi growth-2 = T. cruzi intracellular proliferation inhibitors, confirmation, cell-based, NIH3T3 host, beta-gal parasite, luminescence, cherry-pick; shares compounds with T cruzi growth-1; inhibition, % at 8.35 µM; 72% of 5,600 active; T. cruzi beta-gal in NIH3T3, GalScreen luminescence, 90 h;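 active means mean replicate inhibition above about 95% and at least 55% of replicates individually reaching it, limit read from the data; inconclusive means only one of the two criteria is met; inactive means neither criterion is met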
T cruzi growth-3 = inhibitors of intracellular T. cruzi replication, confirmation, NIH3T3 host cells, beta-gal parasites, cherry-pick, set 2; shares compounds with T cruzi growth-1; inhibition, % at 2.09 µM; T. cruzi beta-gal in NIH3T3, GalScreen luminescence, 90 h; 21% of 5,600 active;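 active means mean inhibition above about 95%, with at least 55% of replicates also reaching it, limit read from the data; inconclusive means meets just one of the two conditions; inactive means meets neither condition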;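 further: plate controls were neutral control median for no effect and positive control median for full effect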
3T3 cytotox = cytotoxicity in mouse NIH/3T3 fibroblasts, confirmation, cytotoxicity control for T. cruzi proliferation inhibitor project, cell-based, cherry-pick, single point | cytotoxicity (signal decrease), % at 8.35 µM | shares compounds with T cruzi growth-1 | NIH/3T3 viability, CellTiter-Glo ATP luminescence, 90 h | 14% of 5,600 active;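 active means mean signal decrease across replicates above about 35% based on untreated-well scatter, with enough replicates individually passing, limit read from the data; inconclusive means no rule stated though some were filed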;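 further: 0% = median of neutral control wells and 100% = median of positive control wells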
3T3 cytotox 2 = NIH/3T3 fibroblast cytotoxicity, confirmation, cytotoxicity control, cell-based, cherry-pick, single point, set 2; shares compounds with T cruzi growth-1; NIH/3T3 viability, CellTiter-Glo ATP luminescence, 90 h; inhibition, % at 24.9 µM; 56% of 5,600 active;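 active means mean loss of cell viability signal at or above a set limit, and enough replicates individually reaching it; inconclusive means meets only the mean limit or only the replicate share; inactive means meets neither condition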;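 further: 0% = median of neutral control wells and 100% = median of positive control wells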
* hit, by the source's call.

For N#C[C@@H]1[C@@H](c2ccc(C#CC3CC3)cc2)[C@H](CO)N1C(=O)Cc1ccccn1 the results were T cruzi growth-1 99*, KDM4C inh -2, Pf Dd2 inh -57, T cruzi growth-2 104*, T cruzi growth-3 75, 3T3 cytotox inconclusive and 3T3 cytotox 2 1.
`C[C@H](CO)N1C[C@H](C)[C@H](CN(C)Cc2ccc(Oc3ccccc3)cc2)Oc2cc(-c3ccncc3)ccc2S1(=O)=O` gave T cruzi growth-1 124*, IDH1 R132H inh 5, KDM4C inh -1, Pf Dd2 inh -75, T cruzi growth-2 101*, T cruzi growth-3 104*, 3T3 cytotox 64* and 3T3 cytotox 2 64*.
For C[C@@H]1CN([C@H](C)CO)S(=O)(=O)c2ccc(C#CC3CCCC3)cc2O[C@H]1CN(C)C(=O)Cc1ccccc1 the results were T cruzi growth-1 113*, IDH1 R132H inh -5, KDM4C inh 1, Pf Dd2 inh inconclusive, T cruzi growth-2 106*, T cruzi growth-3 68, 3T3 cytotox 3 and 3T3 cytotox 2 105*.
For COC(=O)[C@@H]1[C@@H](CO)[C@@H]2Cn3c(ccc(-c4ccccc4OC)c3=O)[C@@H]2N1CC1CCCC1 the results were T cruzi growth-1 active, KDM4C inh 5, T cruzi growth-2 38, T cruzi growth-3 13, 3T3 cytotox -1 and 3T3 cytotox 2 33*.
For O=C(C[C@H]1CC[C@@H]2[C@H](COC[C@@H](O)CN2C(=O)Nc2ccc(Cl)c(Cl)c2)O1)NCc1ccc(Cl)c(Cl)c1 the results were T cruzi growth-1 98*, KDM4C inh -1, Pf Dd2 inh -1, T cruzi growth-2 88, T cruzi growth-3 102*, 3T3 cytotox 32 and 3T3 cytotox 2 106*.
COc1ccc(NC(=O)c2ccccc2NC(=O)COc2cccc(OC)c2)cc1 was read as IDH1 R132H inh 0.
For CC(C)NC(=O)N1CCCCN2[C@H](C1)[C@@H](c1ccc(C#Cc3ccccc3F)cc1)[C@@H]2CO the results were T cruzi growth-1 89, KDM4C inh -1 and Pf Dd2 inh -28.
`Cc1cc2nn(-c3ccc(F)cc3)nc2cc1NC(=O)COc1ccc(Br)cc1` gave IDH1 R132H inh 0.
CO[C@H]1CN(C)C(=O)c2ccc(NC(=O)NC(C)C)cc2OC[C@@H](C)N(Cc2ccccn2)C[C@H]1C was read as T cruzi growth-1 109*, IDH1 R132H inh 0, KDM4C inh -1, Pf Dd2 inh -3, T cruzi growth-2 53, T cruzi growth-3 -2, 3T3 cytotox 6 and 3T3 cytotox 2 -8.
`Cc1ccc(-c2ccc3c(c2)O[C@@H](CN(C)C(=O)C2CCCCC2)[C@@H](C)CN([C@@H](C)CO)S3(=O)=O)cc1` gave T cruzi growth-1 125*, IDH1 R132H inh -2, KDM4C inh -3, Pf Dd2 inh -67, T cruzi growth-2 100*, T cruzi growth-3 93, 3T3 cytotox 22 and 3T3 cytotox 2 106*.
`C[C@H](CO)N1C[C@H](C)[C@H](CN(C)C(=O)Nc2ccc(F)cc2)Oc2cc(-c3ccncc3)ccc2S1(=O)=O` gave T cruzi growth-1 93, KDM4C inh -2 and Pf Dd2 inh -48.
`Cc1ccc(CCN=c2c([N+](=O)[O-])nn(-c3ccc4c(c3)OCCO4)n2O)cc1` gave IDH1 R132H inh 2.
Screening CC(C)NC(=O)N1[C@H](CO)[C@H](c2ccc(C#CC3CCCC3)cc2)[C@@H]1C#N returned T cruzi growth-1 93, IDH1 R132H inh 0, KDM4C inh -2 and Pf Dd2 inh -40.
COc1ccc(NC(=O)Nc2ccc3c(c2)C(=O)N([C@H](C)CO)C[C@H](C)[C@H](CN(C)Cc2ccc(-c4ccccc4)cc2)O3)cc1 was read as T cruzi growth-1 inconclusive, IDH1 R132H inh 3, KDM4C inh -1, Pf Dd2 inh 13, T cruzi growth-2 100*, T cruzi growth-3 22, 3T3 cytotox -6 and 3T3 cytotox 2 19.
`O=C(CC1CC1)Nc1ccc2c(c1)[C@H]1C[C@H](CC(=O)N3CCCCC3)O[C@H](CO)[C@H]1O2` gave T cruzi growth-1 8, IDH1 R132H inh -1, KDM4C inh -1 and Pf Dd2 inh 15.
`O=C(Nc1ccccc1F)N1CCCCN2[C@H](C1)[C@H](c1ccc(-c3cccnc3)cc1)[C@@H]2CO` gave T cruzi growth-1 104*, KDM4C inh -1, Pf Dd2 inh 20, T cruzi growth-2 inconclusive, T cruzi growth-3 -7, 3T3 cytotox -11 and 3T3 cytotox 2 -12.
Cc1cccc(S(=O)(=O)N2CCCCN3[C@@H](CO)[C@H](c4ccc(-c5ccccc5)cc4)[C@@H]3C2)c1 was read as T cruzi growth-1 94 and Pf Dd2 inh 12.
For COc1ccc(NC(=O)CSc2n[nH]c(-c3ccc(Cl)cc3Cl)n2)cc1 the results were IDH1 R132H inh 0.
Screening N#C[C@@H]1[C@H](c2ccc(C#CC3CCCCC3)cc2)[C@H](CO)N1C(=O)Cc1ccccn1 returned T cruzi growth-1 98*, KDM4C inh 0, Pf Dd2 inh -39, T cruzi growth-2 92, T cruzi growth-3 112*, 3T3 cytotox 17 and 3T3 cytotox 2 28.
C[C@H]1CN([C@@H](C)CO)C(=O)c2c(c3ccccc3n2C)-c2ccccc2CO[C@@H]1CN(C)C(=O)c1cc(Cl)cc(Cl)c1 was read as KDM4C inh -1 and Pf Dd2 inh inconclusive.
`CCCC#Cc1ccc([C@H]2[C@H](CO)N3CCCCN(S(=O)(=O)c4ccccc4C)C[C@@H]23)cc1` gave T cruzi growth-1 96*, KDM4C inh -1, Pf Dd2 inh -21, T cruzi growth-2 86, T cruzi growth-3 99*, 3T3 cytotox inconclusive and 3T3 cytotox 2 103*.
